Source: PMC2114617 (The Journal of Cell Biology, 1986)

What was measured:
[1] = system: B16-F10 melanoma cells; assay: Inhibition of B16-F10 melanoma cell spreading on fibronectin; format: cell-based, murine; details: data not shown
In short: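 Wells coated 60 min at room temperature with human plasma fibronectin (4 μg/ml) in PBS+, then blocked 30 min with heat-denatured BSA. Test peptide in PBS+ was added, with or without 5 μg/ml mAb333. Cells were fixed and %-spread scored by phase contrast (300 cells/well).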

[2] = system: B16-F10 melanoma cells; assay: Inhibition of B16-F10 melanoma cell spreading on CS5; format: cell-based, murine; details: CS5 substrate; data not shown
[3] = system: BHK fibroblasts; assay: Spreading of BHK fibroblasts on fibronectin or its tryptic fragments; format: cell-based, hamster; details: substrate-coated protein
In short: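 Wells were coated 60 min at room temperature with human plasma fibronectin or its purified tryptic fragments (90-98% pure), with coating levels expressed in nM. Wells were blocked with heat-denatured BSA.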

Row | Substance | Inhibition of B16-F10 spreading on fibronectin at concentrations up to 1 mg/ml [1] | further results
1 | Arg- Asp [RD] | completely inactive | –
2 | Arg-Gly-Pro-Phe-Pro-lle [RGPFPI] | completely inactive | –
3 | GRGD | – | Inhibition of B16-F10 spreading on CS5 [2]: highly inhibitory
4 | Gly-His-Lys [GHK] | completely inactive | –
5 | SDGR | – | Inhibition of B16-F10 spreading on CS5 [2]: more active than GRGDS
6 | Thr-Lys-Pro- Arg [TKPR] | completely inactive | –
7 | fibronectin | – | Spreading of BHK cells on fibronectin and fragments [3]: spread equally well
8 | heparin | no detectable effect | –
9 | insulin A chain: Insulin A chain from Sigma Chemical Co., peptide unrelated to RGDS | completely inactive | –
